Results pooled from the literature.
Lines come from different studies, so protocols differ.
Cell line: SK-BR-3
Effect on: cell growth or viability

COc1cccc2c1C(=O)c1c(O)c3c(c(O)c1C2=O)C[C@@](O)(C(=O)CO)C[C@@H]3O[C@H]1C[C@H](N)[C@H](O)[C@H](C)O1  IC50 (MTT; 72 h): 1.65 µM
CN1CCN(c2ccc(Nc3ncc4cc(C#N)c(=O)n(C5CCCC5)c4n3)cc2)CC1  GI50 (resazurin; 96 h): 0.6 µM
COc1cc(OC)c(/C=C/S(=O)(=O)Nc2ccc(OC)c(N)c2)c(OC)c1  IC50 (trypan blue; 96 h): 0.004 µM
COC1=C2C[C@@H](C)C[C@H](OC)[C@H](O)[C@@H](C)/C=C(\C)[C@H](OC(N)=O)[C@@H](OC)/C=C\C=C(/C)C(=O)NC(=CC1=O)C2=O  IC50 (SRB; 72 h): 0.05 µM
CC(=O)O[C@H]1C(=O)[C@@]2(C)[C@H]([C@H](OC(=O)c3ccccc3)[C@]3(O)C[C@H](OC(=O)[C@H](O)[C@@H](NC(=O)c4ccccc4)c4ccccc4)C(C)=C1C3(C)C)[C@]1(OC(C)=O)CO[C@@H]1C[C@@H]2O  IC50 (MTT; 72 h): 0.005 µM
CC(C)C[C@H](NC(=O)[C@H](Cc1ccccc1)NC(=O)c1cnccn1)B(O)O  IC50 (ATP luminescence): 0.0088 µM
Cc1cc(C)n(-c2nc(NN=Cc3c[nH]c4ccccc34)nc(Nc3ccc(Br)cc3)n2)n1  IC50 (SRB; 72 h): 6 µM
CC(=O)c1c(C)c2cnc(Nc3ccc(N4CCNCC4)cn3)nc2n(C2CCCC2)c1=O  GI50 (resazurin): 5 µM
NNc1nc(Nc2ccccc2)nc(Nc2ccc(Br)cc2)n1  IC50 (SRB; 72 h): > 30 µM
COc1cc(Nc2nccc(-c3cnn4nc(OC)ccc34)n2)cc(C(F)(F)F)c1  IC50 (ATP luminescence): 0.34 µM
